The record followed here is ChEMBL document CHEMBL1629423, “Second generation analogs of rigid 6,7-spiro scaffolds targeting the bacterial ribosome” (Bioorg Med Chem Lett, 2010).

Assay [1] concerns the target Nucleic Acid. Briefly: Binding affinity to RNA by RNA fluorescence assay. The format is nucleic-acid assay. The procedure, abridged: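 Decoding-site model RNA oligonucleotide carrying 2-aminopurine at the flexible adenine A1492. Binding is read as the rise in 2AP fluorescence emission. EC50 is the mean of three replicate experiments per compound (±10%), in μM.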
Assay [2] has as its target Ribosome. Briefly: Binding affinity to ribosome in reticulocyte lysate assessed as inhibition of transcription-translational activity by luciferase assay. The format is subcellular. The procedure, abridged: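 Eukaryotic counter-screen by coupled transcription/translation (TNT quick) in reticulocyte lysate. IC50 is the mean of three replicate experiments per compound (±15%), in μM.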

Assay [3] concerns the target Bacterial 70S ribosome. Briefly: Binding affinity to Escherichia coli ribosome assessed as inhibition of transcription-translational activity by luciferase assay. The format is subcellular. In a few lines:
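Coupled in vitro transcription–translation run in E. coli extract. IC50 values are given in μM and averaged over three replicate experiments per compound (±15%).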

Structures are written as SMILES. A value given as a limit tells only on which side of the number the result lay.

Compound `N[C@@H]1C[C@H](N)[C@@]2(C[C@H](O)[C@H](O)CO2)[C@H](O)[C@H]1O` had a concentration for a half-maximal effect (EC50) in assay [1] of 6.5 µM. The IC50 in assay [2] was over 1000 µM; in assay [3] it was 11.3 µM.
The corresponding values for `N[C@@H]1C[C@H](N)[C@@]2(CC[C@@H](O)[C@@H](O)CO2)[C@H](O)[C@H]1O` are 141 µM, 160 µM and 168 µM.
For the compound `N[C@@H]1C[C@H](N)[C@@]2(CC[C@H](O)[C@H](O)CO2)[C@H](O)[C@H]1O`, the 50% effective concentration (EC50) in assay [1] was 74 µM. Moreover, the IC50 was determined as 130 µM in assay [2] and 118 µM in assay [3].
The corresponding values for `N[C@@H]1C[C@H](N)[C@@]2(CCC=CCO2)[C@H](O)[C@H]1O` are 8.4 µM, over 1000 µM and over 1000 µM.
The corresponding values for `C=CCC(C)(C)CN[C@@H]1C[C@H](N)[C@@]2(CCC=CCO2)[C@H](O)[C@H]1O` are 63 µM, over 1000 µM and 429 µM.
The corresponding values for `NCC[C@H](O)C(=O)N[C@@H]1C[C@H](N)[C@@]2(CC[C@H](O)[C@H](O)CO2)[C@H](O)[C@H]1O` are 6.9 µM, over 1000 µM and 186 µM.
For `NCCCC[C@H](N)C(=O)N[C@@H]1C[C@H](N)[C@@]2(CC[C@H](O)[C@H](O)CO2)[C@H](O)[C@H]1O`, the EC50 in assay [1] is 12 µM. In addition, the half-inhibitory concentration (IC50) was over 1000 µM in assay [2] and 98 µM in assay [3].
The corresponding values for `NC[C@@H]1O[C@H](O[C@H]2[C@@H](O)[C@H](O[C@@H]3[C@@H](O)[C@H](N)C[C@H](N)[C@H]3O[C@H]3O[C@H](CN)[C@@H](O)[C@H](O)[C@H]3N)O[C@@H]2CO)[C@H](N)[C@@H](O)[C@@H]1O` [FRAMYCETIN] are 0.007 µM, 252 µM and 0.032 µM.
The corresponding values for `NC[C@H]1O[C@H](O[C@H]2[C@H](O)[C@@H](O)[C@H](N)C[C@@H]2N)[C@H](N)[C@@H](O)[C@@H]1O` [NEAMINE] are 9.5 µM, 120 µM and 5 µM.

One may read the EC50 as the concentration that produces a half-maximal response. Read a low EC50 as a more potent agent. The term IC50 denotes the point on the concentration scale where inhibition reaches its midpoint.
